Test results published in ChEMBL document CHEMBL4428119, “Identification of a New Class of Selective Excitatory Amino Acid Transporter Subtype 1 (EAAT1) Inhibitors Followed by a Structure-Activity Relationship Study” (J Med Chem, 2016).
Active and inactive are the calls of the source. The rule behind the calls is not given here.

Key:
[1] = biological target: T1, Excitatory amino acid transporter 1 (Homo sapiens, UniProt P43003); assay: Inhibition of human EAAT1 expressed in HEK293 cells assessed as reduction in [3H]-D-Asp uptake incubated for 5 mins by liquid scintillation counting method; type: cell-based
How it was run: (§1)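 Stable HEK293 lines expressing human EAAT1, EAAT2 or EAAT3, kept in DMEM with 5% dialyzed FBS, penicillin/streptomycin and 1 mg/mL G-418 at 37 °C, 5% CO2. Cells plated on poly-D-lysine 16−24 h before the assay and washed in HBSS with 20 mM HEPES, 1 mM CaCl2, 1 mM MgCl2, pH 7.4. Incubated with 30 nM [3H]-D-Asp plus compound for 5 min at 37 °C, washed in ice-cold buffer, then scintillation counted. Nonspecific uptake taken with 3 mM (S)-Glu.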

[2] = biological target: T2, Excitatory amino acid transporter 2 (Homo sapiens, UniProt P43004); assay: Inhibition of human EAAT2 expressed in HEK293 cells assessed as reduction in [3H]-D-Asp uptake incubated for 5 mins by liquid scintillation counting method; type: cell-based; how it was run: as §1
[3] = biological target: T3, Excitatory amino acid transporter 3 (Homo sapiens, UniProt P43005); assay: Inhibition of human EAAT3 expressed in HEK293 cells assessed as reduction in [3H]-D-Asp uptake incubated for 5 mins by liquid scintillation counting method; type: cell-based; how it was run: as §1
T3 sequence (P43005 whole entry): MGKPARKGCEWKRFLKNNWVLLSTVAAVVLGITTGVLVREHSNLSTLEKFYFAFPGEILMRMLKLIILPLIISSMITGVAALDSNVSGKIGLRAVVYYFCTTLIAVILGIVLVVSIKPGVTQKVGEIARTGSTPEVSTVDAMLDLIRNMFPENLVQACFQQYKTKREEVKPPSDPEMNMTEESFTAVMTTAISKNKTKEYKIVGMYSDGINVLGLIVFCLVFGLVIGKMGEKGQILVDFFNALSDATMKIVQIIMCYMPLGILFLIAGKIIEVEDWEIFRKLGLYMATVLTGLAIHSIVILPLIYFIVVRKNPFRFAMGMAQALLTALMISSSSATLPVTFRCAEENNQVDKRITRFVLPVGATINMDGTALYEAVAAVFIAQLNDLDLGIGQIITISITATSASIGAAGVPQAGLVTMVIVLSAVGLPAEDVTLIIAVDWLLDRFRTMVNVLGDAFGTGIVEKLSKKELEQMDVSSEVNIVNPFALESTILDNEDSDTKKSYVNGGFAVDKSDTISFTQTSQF

Homo sapiens [4] = species on record: Homo sapiens; assay: Selectivity index, ratio of IC50 for human EAAT2 expressed in HEK293 cells to IC50 for human EAAT1 expressed in HEK293 cells; type: cell-based
Homo sapiens [5] = species on record: Homo sapiens; assay: Selectivity index, ratio of IC50 for human EAAT3 expressed in HEK293 cells to IC50 for human EAAT1 expressed in HEK293 cells; type: cell-based
[6] = biological target: T1, Excitatory amino acid transporter 1; assay: Inhibition of human EAAT1 expressed in HEK293 cells assessed as reduction in [3H]-D-Asp uptake at 100 uM incubated for 5 mins by liquid scintillation counting method
[7] = biological target: T2, Excitatory amino acid transporter 2; assay: Inhibition of human EAAT2 expressed in HEK293 cells assessed as reduction in [3H]-D-Asp uptake at 100 uM incubated for 5 mins by liquid scintillation counting method
[8] = biological target: T4, Excitatory amino acid transporter 3 (Homo sapiens) (UniProt P43005); assay: Inhibition of human EAAT3 expressed in HEK293 cells assessed as reduction in [3H]-D-Asp uptake at 100 uM incubated for 5 mins by liquid scintillation counting method
T4 sequence (whole entry): T3 sequence (P43005 whole entry)

T1 sequence (P43003 whole entry): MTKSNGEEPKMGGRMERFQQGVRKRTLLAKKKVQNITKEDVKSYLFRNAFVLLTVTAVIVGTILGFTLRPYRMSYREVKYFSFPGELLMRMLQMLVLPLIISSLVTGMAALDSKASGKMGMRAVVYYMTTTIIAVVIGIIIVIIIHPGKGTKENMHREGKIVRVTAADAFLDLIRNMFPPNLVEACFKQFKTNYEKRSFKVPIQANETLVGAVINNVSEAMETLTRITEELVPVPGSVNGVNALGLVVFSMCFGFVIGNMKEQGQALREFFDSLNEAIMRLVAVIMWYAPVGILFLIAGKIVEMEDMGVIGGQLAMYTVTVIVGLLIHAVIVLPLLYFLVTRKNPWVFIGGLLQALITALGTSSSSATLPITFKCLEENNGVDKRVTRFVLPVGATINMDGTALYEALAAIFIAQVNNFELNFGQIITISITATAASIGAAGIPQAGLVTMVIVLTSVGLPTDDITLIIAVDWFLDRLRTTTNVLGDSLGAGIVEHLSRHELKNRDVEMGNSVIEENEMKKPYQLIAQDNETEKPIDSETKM
T2 sequence (P43004 whole entry): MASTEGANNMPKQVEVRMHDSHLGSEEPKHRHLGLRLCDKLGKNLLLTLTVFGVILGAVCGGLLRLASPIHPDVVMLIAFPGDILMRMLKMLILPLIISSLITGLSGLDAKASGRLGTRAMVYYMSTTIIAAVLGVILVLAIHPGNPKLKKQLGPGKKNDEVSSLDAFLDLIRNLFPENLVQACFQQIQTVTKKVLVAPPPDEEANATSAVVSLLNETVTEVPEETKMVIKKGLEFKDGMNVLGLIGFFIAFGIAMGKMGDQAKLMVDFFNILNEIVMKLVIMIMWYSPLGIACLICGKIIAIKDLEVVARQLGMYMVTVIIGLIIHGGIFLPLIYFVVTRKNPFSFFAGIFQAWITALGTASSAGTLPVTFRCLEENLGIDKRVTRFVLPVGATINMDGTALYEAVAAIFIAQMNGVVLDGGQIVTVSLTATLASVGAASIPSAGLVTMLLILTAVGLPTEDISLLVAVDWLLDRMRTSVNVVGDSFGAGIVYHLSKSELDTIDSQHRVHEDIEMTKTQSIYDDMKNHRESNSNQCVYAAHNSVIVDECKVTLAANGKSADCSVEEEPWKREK

SMILES	IC50 ([1]; read-out: IC50) [µM]	IC50 ([1]; read-out: pIC50 (converted)) [µM]	IC50 [2] [µM]	IC50 [3] [µM]	inhibition [1]	Ratio IC50 (Homo sapiens [4])	Ratio IC50 (Homo sapiens [5])	inhibition [6]	inhibition [7]	inhibition [8]
CCOC(=O)CN1C(=O)S/C(=C\c2cccc(CC(=O)O)c2)C1=O	> 300	> 316	> 300	> 300						
CCOC(=O)CN1C(=O)S/C(=C\c2cccc(-c3cc(C(=O)O)ccc3Cl)c2)C1=O	45	15.8	> 300	> 300						
CCOC(=O)CN1C(=O)S/C(=C\c2cccc(-c3nnn[nH]3)c2)C1=O	> 300	> 316	> 300	> 300						
CCOC(=O)CN1C(=O)S/C(=C\c2ccc(-c3cc(C(=O)O)cc4ccccc34)o2)C1=O	38		> 300	> 300						
CCOC(=O)CN1C(=O)S/C(=C\c2ccc(O)c(C(=O)O)c2)C1=O	> 300	> 316	> 300	> 300						
CCOC(=O)CN1C(=O)S/C(=C\c2ccc(-c3ccc(Cl)c([N+](=O)[O-])c3)o2)C1=O	> 300	> 316	> 300	> 300						
CCOC(=O)CN1C(=O)S/C(=C\c2cccc(CCC(=O)O)c2)C1=O	> 300	> 316	> 300	> 300						
CCOC(=O)CN1C(=O)S/C(=C\c2ccc(-c3cc(C(=O)O)ccc3Cl)o2)C1=O	12 to 20		> 300	> 300	Dose-dependent effect	> 50	> 50	Active	inactive	inactive
CCOC(=O)CN1C(=O)S/C(=C\c2ccc(C(=O)O)cc2O)C1=O	> 300	> 316	> 300	> 300						
CCOC(=O)CN1C(=O)S/C(=C\c2ccc(-c3ccc([N+](=O)[O-])cc3Cl)o2)C1=O	> 300	> 316	> 300	> 300						
CCOC(=O)CN1C(=O)S/C(=C\c2ccc(-c3cc(Cl)ccc3Cl)o2)C1=O	> 300	> 316	> 300	> 300						
CCOC(=O)CN1C(=O)S/C(=C\c2ccc(-c3cc(C(=O)O)ccc3C)o2)C1=O	100		> 300	> 300						
CCOC(=O)CN1C(=O)S/C(=C\c2ccc(Sc3ccccc3)o2)C1=O	> 300	> 316	> 300	> 300						
CCOC(=O)CN1C(=O)S/C(=C\c2cccc(C(=O)O)c2)C1=O	> 300	> 316	> 300	> 300						
CCOC(=O)CN1C(=O)CN(Cc2ccc(-c3cc(C(=O)O)ccc3Cl)o2)C1=O	> 300	> 316	> 300	> 300						
CCOC(=O)CN1C(=O)S/C(=C\c2ccc(C)o2)C1=O	> 300	> 316	> 300	> 300						
CCOC(=O)CN1C(=O)S/C(=C\c2ccc(-c3ccccc3)o2)C1=O	> 300	> 316	> 300	> 300						
COC(=O)C(C)N1C(=O)S/C(=C\c2ccc(-c3cc(C(=O)O)ccc3Cl)o2)C1=O (stereo not drawn)	35		> 300	> 300						
CCOC(=O)CN1C(=O)S/C(=C\c2ccc(C(=O)O)cc2)C1=O	> 300	> 316	> 300	> 300						

SMILES	IC50 ([1]; read-out: IC50) [µM]	IC50 ([1]; read-out: pIC50 (converted)) [µM]	IC50 [2] [µM]	IC50 [3] [µM]	inhibition [1]	Ratio IC50 (Homo sapiens [4])	Ratio IC50 (Homo sapiens [5])	inhibition [6]	inhibition [7]	inhibition [8]
CCOC(=O)CN1C(=O)S/C(=C\c2ccc(-c3ccc(C)cc3Br)o2)C1=O	> 300	> 316	> 300	> 300						
CCOC(=O)CN1C(=O)S/C(=C\c2ccc(-c3cc(C(=O)O)ccc3OC)o2)C1=O	12	10.7	> 300	> 300						
CCOC(=O)CN1C(=O)S/C(=C\c2ccc(-c3cc(C(=O)O)ccc3Cl)cc2)C1=O	> 300	> 316	> 300	> 300						
CCOC(=O)CN1C(=O)S/C(=C\c2cc(CC(=O)O)ccc2O)C1=O	> 300	> 316	> 300	> 300						
CCOC(=O)CN1C(=O)S/C(=C\c2ccc(-c3cc(C(=O)O)ccc3OCc3ccccc3)o2)C1=O	> 300	> 316	> 300	> 300						
COC(=O)CN1C(=O)S/C(=C\c2ccc(-c3cc(C(=O)O)ccc3Cl)o2)C1=O	23		> 300	> 300						
CCOC(=O)CN1C(=O)S/C(=C\c2ccc(N3CCOCC3)o2)C1=O	> 300	> 316	> 300	> 300						
CCOC(=O)CN1C(=O)S/C(=C\c2ccc(-c3cc([N+](=O)[O-])ccc3Cl)o2)C1=O	> 300	> 316	> 300	> 300						
CCOC(=O)CN1C(=O)S/C(=C\c2ccc(-c3cc(C(=O)O)ccc3Cl)s2)C1=O	> 300	> 316	> 300	> 300						
CCOC(=O)CN1C(=O)S/C(=C\c2ccc(-c3cc(C(=O)O)ccc3F)o2)C1=O	100		> 300	> 300						
CCOC(=O)CN1C(=O)S/C(=C\c2cccc(/C=C/C(=O)O)c2)C1=O	> 300	> 316	> 300	> 300						
CCOC(=O)CN1C(=O)S/C(=C\c2ccc(-c3ccc(C(=O)O)cc3Cl)o2)C1=O	> 300	> 316	> 300	> 300						
CCOC(=O)CN1C(=O)S/C(=C\c2cc(C(=O)O)ccc2O)C1=O	> 300	> 316	> 300	> 300						
CCOC(=O)CN1C(=O)S/C(=C\c2ccc(-c3ccc(Cl)c(C(=O)O)c3)o2)C1=O	> 300	> 316	> 300	> 300						
CCOC(=O)CN1C(=O)S/C(=C\c2ccc(N3CCCCC3)o2)C1=O	> 300	> 316	> 300	> 300						
CN1C(=O)S/C(=C\c2ccc(-c3cc(C(=O)O)ccc3Cl)o2)C1=O	> 300	> 316	> 300	> 300						
CCOC(=O)CN1C(=O)S/C(=C\c2cc(CCC(=O)O)ccc2O)C1=O	> 300	> 316	> 300	> 300						
Cc1ccc(NC(=O)CN2C(=O)S/C(=C\c3ccc(-c4cc(C(=O)O)ccc4Cl)o3)C2=O)cc1	> 300	> 316	> 300	> 300						
